These results are taken from ChEMBL document CHEMBL4373735, “N-alkyl-hydroxybenzoyl anilide hydroxamates as dual inhibitors of HDAC and HSP90, downregulating IFN-γ induced PD-L1 expression” (Eur J Med Chem, 2020).

pIC50: −log10 of the molar value. Active and inactive are the calls of the source. The calls are words filed in the database; no cut-off is given here.

For one test, the target named is Histone deacetylase 3 (Homo sapiens, UniProt O15379). Kind of test: Inhibition of human recombinant full length C-terminal His-tagged HDAC3 (1 to 428 residues) expressed in baculovirus infected insect cells using RHK-K(Ac)-AMC as substrate after 60 mins by fluorimetry analysis. In a few lines:
(§1)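 Isoform assays run by an outside contractor. […] Trichostatin A tested in parallel the same way as control.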

The next test concerns the target Histone deacetylase 4 (Homo sapiens, UniProt P56524). Kind of test: Inhibition of recombinant N-terminal GST-tagged and C-terminal His-tagged human HDAC4 expressed in baculovirus infected insect cells using RHK-K(Ac)-AMC as substrate after 60 mins by fluorimetry analysis. In a few lines:
as §1

The next test addresses Histone deacetylase. The test is classed as cell-based, Homo sapiens. The note with it: hela.
Another test concerns A549. Nature of the test: Antiproliferative activity against human A549 cells assessed as cell growth inhibition after 48 hrs by sulforhodamine B assay. The note with it: Homo sapiens, A549, 48 h. The test is classed as functional. In a few lines: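 Cells seeded at 5000/well overnight; baseline plate fixed with 10% TCA at time of compound addition (T0). Treated with DMSO or graded doses for 48 h, fixed with 10% TCA, stained with 0.4% (w/v) SRB in 1% acetic acid, washed with 1% acetic acid, dye solubilised in 10 mM Trizma base, absorbance at 515 nm. GI50 from T0-corrected growth; at least three independent experiments, SD reported.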
On the technique in general: The SRB assay estimates cell density from bound dye.

For test [1], the system named is NCI-H1975. Kind of test: Induction of apoptosis in human NCI-H1975 cells assessed as activation of caspase 8 at 0.1 to 3 uM measured after 48 hrs immunoblot analysis. The format is functional, cell-based. In a few lines: (§2)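 H1975 cells cultured with compound at the indicated concentrations for 48 h, then immunoblotted with the indicated antibodies. Lysis buffer was ice-cold RIPA-type with phosphatase and protease inhibitors, 30 min on ice. Proteins separated on 8-15% SDS-PAGE, transferred to PVDF, primary antibody overnight at 4°C, HRP secondary 1 h at room temperature, ECL detection.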
Background: In western blotting, separated proteins are transferred to a membrane and probed.

Test [2] has as its system NCI-H1975. Nature of the test: Inhibition of IFNgamma-induced PD-L1 expression in human NCI-H1975 cells assessed as reduction in PD-L1 expression incubated for 48 hrs by Western blot analysis. The test is classed as functional, cell-based. In short, it runs like this: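 H1975 cells exposed to IFN-γ 20 ng/ml alone or together with compound at the indicated concentrations for 48 h. Lysates run on 10% reducing SDS-PAGE and transferred to nitrocellulose. Blocked in 5% milk/PBST, probed with mouse anti-PD-L1 for 1 h, HRP goat anti-mouse detected by ECL. β-actin used as loading control.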

The target of a further test is Histone deacetylase 9 (Homo sapiens, UniProt Q9UKV0). Nature of the test: Inhibition of human HDAC9 using (Boc-Lys(trifluoroacetyl)-AMC) as substrate by fluorescence assay. In a few lines:
as §1

Test [3] deals with T1, Heat shock protein HSP90 (Homo sapiens) (UniProt P07900+P08238). Kind of test: Inhibition of HSP90 in human H1975 cells assessed as downregulation of FAK protein level by Western blot analysis. The format is cell-based. In a few lines:
(§3)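 H1975 cells given DMSO or 0.1-3 μM compound for 24 h, or 1 μM for varying times. HSP70 and HSP90 client proteins detected by Western blot of whole-cell lysates, with GAPDH as internal control. Repeated in at least three independent experiments.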

For test [4], the target named is T1, Heat shock protein HSP90 (Homo sapiens). Kind of test: Inhibition of HSP90 in human H1975 cells assessed as downregulation of EGFR protein level by Western blot analysis. The test is classed as cell-based. In a few lines: as §3
Another test has as its target Histone deacetylase 11 (Homo sapiens, UniProt Q96DB2). Nature of the test: Inhibition of human recombinant N-terminal Streptavidin2-tagged HDAC11 (1 to 347 residues) expressed in baculovirus infected insect cells using Boc-Lys(TFA)-AMC as substrate after 60 mins by fluorescence assay. In a few lines:
as §1

The test system of test [5] is NCI-H1975. Kind of test: Induction of apoptosis in human NCI-H1975 cells assessed as activation of caspase 3 at 0.1 to 3 uM measured after 48 hrs immunoblot analysis. The format is functional, cell-based. In a few lines: as §2
Test [6] concerns the target Histone deacetylase (Homo sapiens) (UniProt Q13547+O15379+Q9UBN7+Q92769+Q9UQL6+Q8WUI4+Q9BY41+Q96DB2+P56524+Q9UKV0+Q969S8). Kind of test: Inhibition of HDAC in human H1975 cells assessed as Histone H3 acetylation after 24 hrs by Western blot analysis. The test is classed as cell-based. In a few lines: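 Whole-cell lysates from H1975 cells after 24 h culture with compound at the indicated concentrations. Acetylated α-tubulin and acetylated histone H3 detected by immunoblot: SDS-PAGE, PVDF transfer, primary antibody overnight at 4°C, HRP secondary, ECL. Repeated at least three times.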

A further test deals with Histone deacetylase 2 (Homo sapiens, UniProt Q92769). Kind of test: Inhibition of recombinant human GST-tagged HDAC2 (1 to 488 residues) expressed in baculovirus infected sf21 cells using RHK-K(Ac)-AMC as substrate after 60 mins by fluorimetry assay. In a few lines:
as §1

Test [7] has as its system NCI-H1975. Nature of the test: cells. As to conditions: Homo sapiens, NCI-H1975, 48 h. The test is classed as functional.
In test [8] the target is Polyamine deacetylase HDAC10 (Homo sapiens, UniProt Q969S8). Nature of the test: Inhibition of human HDAC10 using fluorescent-labelled p53 residues 379 to 382 (RHKKAc) peptide as substrate by fluorescence assay. In a few lines: as §1
Sequence of Polyamine deacetylase HDAC10 (Q969S8 whole entry, the tested form may be a part): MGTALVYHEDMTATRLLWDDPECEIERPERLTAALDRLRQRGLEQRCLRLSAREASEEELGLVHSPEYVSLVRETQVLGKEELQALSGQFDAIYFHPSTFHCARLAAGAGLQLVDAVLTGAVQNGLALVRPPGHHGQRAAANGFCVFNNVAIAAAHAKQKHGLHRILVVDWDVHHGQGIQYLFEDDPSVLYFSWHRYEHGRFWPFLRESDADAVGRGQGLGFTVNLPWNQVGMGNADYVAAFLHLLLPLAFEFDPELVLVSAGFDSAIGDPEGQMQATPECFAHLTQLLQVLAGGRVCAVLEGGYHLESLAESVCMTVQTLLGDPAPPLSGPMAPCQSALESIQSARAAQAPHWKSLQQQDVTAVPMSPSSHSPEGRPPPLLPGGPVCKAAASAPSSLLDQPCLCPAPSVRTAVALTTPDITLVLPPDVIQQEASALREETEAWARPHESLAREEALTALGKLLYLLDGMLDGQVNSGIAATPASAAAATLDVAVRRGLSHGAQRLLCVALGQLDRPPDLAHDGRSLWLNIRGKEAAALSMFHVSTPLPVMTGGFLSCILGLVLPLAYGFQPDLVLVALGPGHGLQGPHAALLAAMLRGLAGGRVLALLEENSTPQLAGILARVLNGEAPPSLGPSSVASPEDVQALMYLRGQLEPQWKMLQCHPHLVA
Test [9] has as its system NCI-H1975. Nature of the test: Induction of apoptosis in human NCI-H1975 cells assessed as activation of PARP at 0.1 to 3 uM measured after 48 hrs immunoblot analysis. The test is classed as functional, cell-based. In a few lines: as §2
Another test has as its target Histone deacetylase 8 (Homo sapiens, UniProt Q9BY41). Kind of test: Inhibition of recombinant C-terminal His-fusion tagged and N-terminal Streptavidin2-tagged human HDAC8 (1 to 377 residues) expressed in insect cells using RHK-K(Ac)-AMC as substrate after 60 mins by fluorescence assay. In a few lines:
as §1

The subject of the next test is HCT-116. Nature of the test: cells. The test is classed as functional. The note with it: Homo sapiens, HCT-116, 48 h.
In a further test the target is Histone deacetylase 5 (Homo sapiens, UniProt Q9UQL6). Nature of the test: Inhibition of recombinant human C-terminal His-fusion tagged HDAC5 (657 to 1123 residues) expressed in baculovirus infected insect cells using Boc-K(Ac)-AMC as substrate after 60 mins by fluorimetry analysis. In short, it runs like this: as §1
Sequence of Histone deacetylase 5 (Q9UQL6 whole entry, the tested form may be a part): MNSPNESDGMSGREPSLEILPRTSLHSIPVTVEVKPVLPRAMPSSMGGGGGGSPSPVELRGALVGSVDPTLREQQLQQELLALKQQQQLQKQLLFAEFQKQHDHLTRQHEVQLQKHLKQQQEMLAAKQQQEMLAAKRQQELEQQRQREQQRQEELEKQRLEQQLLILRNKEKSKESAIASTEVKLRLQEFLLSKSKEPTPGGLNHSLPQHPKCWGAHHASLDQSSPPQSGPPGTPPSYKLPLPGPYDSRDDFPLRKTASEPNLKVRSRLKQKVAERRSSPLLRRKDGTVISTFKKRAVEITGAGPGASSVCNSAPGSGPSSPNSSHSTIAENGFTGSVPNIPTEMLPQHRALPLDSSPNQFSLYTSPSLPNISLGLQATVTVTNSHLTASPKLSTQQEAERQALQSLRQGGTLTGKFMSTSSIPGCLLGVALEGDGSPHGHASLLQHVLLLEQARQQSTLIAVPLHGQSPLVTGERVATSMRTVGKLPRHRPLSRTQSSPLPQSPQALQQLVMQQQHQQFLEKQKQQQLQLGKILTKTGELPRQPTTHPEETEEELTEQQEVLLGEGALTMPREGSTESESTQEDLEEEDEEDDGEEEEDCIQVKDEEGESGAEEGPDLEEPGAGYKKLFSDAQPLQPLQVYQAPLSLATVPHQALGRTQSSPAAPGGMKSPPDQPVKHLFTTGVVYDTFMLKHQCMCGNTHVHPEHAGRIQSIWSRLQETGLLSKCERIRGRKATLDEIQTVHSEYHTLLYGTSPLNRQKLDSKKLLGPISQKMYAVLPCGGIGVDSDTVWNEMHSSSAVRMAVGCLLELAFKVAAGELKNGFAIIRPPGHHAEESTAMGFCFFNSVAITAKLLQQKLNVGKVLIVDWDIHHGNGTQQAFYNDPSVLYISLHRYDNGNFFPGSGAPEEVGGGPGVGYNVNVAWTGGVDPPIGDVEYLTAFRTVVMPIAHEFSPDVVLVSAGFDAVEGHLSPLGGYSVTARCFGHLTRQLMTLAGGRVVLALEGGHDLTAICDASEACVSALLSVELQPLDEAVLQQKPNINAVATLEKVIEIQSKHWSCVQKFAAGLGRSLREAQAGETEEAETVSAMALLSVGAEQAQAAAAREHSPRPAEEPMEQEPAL
The subject of test [10] is NCI-H1975. Kind of test: Induction of apoptosis in human NCI-H1975 cells assessed as activation of gamma H2AX at 0.1 to 3 uM measured after 48 hrs immunoblot analysis. The test is classed as functional, cell-based. In short, it runs like this:
as §2

The next test addresses Histone deacetylase 7 (Homo sapiens, UniProt Q8WUI4). Kind of test: Inhibition of recombinant human N-terminal GST-tagged HDAC7 (518 to 991 residues) expressed in baculovirus infected insect cells using Boc-K(Ac)-AMC as substrate after 90 mins by fluorimetry analysis. In a few lines:
as §1

Test [11] has as its target Protein deacetylase HDAC6 (Homo sapiens, UniProt Q9UBN7). Nature of the test: Inhibition of recombinant human N-terminal GST-tagged HDAC6 (1 to 1125 residues) expressed in baculovirus infected insect cells using RHK-K(Ac)-AMC as substrate after 90 mins by fluorimetry analysis. In a few lines: as §1
Test [12] has as its target T1, Heat shock protein HSP90 (Homo sapiens). Nature of the test: Inhibition of HSP90 in human H1975 cells assessed as downregulation of SRC protein level by Western blot analysis. The format is cell-based. In a few lines: as §3
Test [13] has the same target. Nature of the test: Inhibition of HSP90 in human H1975 cells assessed as downregulation of Rb protein level by Western blot analysis. The test is classed as cell-based. In short, it runs like this: as §3

Sequence of Histone deacetylase 3 (O15379 whole entry, the tested form may be a part, canonical isoform): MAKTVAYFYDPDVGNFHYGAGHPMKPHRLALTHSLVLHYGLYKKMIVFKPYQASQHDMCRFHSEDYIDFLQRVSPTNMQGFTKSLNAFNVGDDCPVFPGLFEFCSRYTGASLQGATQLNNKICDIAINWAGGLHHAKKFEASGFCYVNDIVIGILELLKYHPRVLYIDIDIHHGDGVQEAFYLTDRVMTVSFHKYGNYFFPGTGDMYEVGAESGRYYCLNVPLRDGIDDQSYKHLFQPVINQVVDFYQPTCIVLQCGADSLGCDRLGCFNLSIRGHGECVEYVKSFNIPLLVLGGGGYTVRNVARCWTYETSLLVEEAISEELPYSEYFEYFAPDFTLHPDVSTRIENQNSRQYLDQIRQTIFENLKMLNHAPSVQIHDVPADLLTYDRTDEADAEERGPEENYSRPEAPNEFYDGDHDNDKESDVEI
Sequence of Histone deacetylase 4 (P56524 whole entry): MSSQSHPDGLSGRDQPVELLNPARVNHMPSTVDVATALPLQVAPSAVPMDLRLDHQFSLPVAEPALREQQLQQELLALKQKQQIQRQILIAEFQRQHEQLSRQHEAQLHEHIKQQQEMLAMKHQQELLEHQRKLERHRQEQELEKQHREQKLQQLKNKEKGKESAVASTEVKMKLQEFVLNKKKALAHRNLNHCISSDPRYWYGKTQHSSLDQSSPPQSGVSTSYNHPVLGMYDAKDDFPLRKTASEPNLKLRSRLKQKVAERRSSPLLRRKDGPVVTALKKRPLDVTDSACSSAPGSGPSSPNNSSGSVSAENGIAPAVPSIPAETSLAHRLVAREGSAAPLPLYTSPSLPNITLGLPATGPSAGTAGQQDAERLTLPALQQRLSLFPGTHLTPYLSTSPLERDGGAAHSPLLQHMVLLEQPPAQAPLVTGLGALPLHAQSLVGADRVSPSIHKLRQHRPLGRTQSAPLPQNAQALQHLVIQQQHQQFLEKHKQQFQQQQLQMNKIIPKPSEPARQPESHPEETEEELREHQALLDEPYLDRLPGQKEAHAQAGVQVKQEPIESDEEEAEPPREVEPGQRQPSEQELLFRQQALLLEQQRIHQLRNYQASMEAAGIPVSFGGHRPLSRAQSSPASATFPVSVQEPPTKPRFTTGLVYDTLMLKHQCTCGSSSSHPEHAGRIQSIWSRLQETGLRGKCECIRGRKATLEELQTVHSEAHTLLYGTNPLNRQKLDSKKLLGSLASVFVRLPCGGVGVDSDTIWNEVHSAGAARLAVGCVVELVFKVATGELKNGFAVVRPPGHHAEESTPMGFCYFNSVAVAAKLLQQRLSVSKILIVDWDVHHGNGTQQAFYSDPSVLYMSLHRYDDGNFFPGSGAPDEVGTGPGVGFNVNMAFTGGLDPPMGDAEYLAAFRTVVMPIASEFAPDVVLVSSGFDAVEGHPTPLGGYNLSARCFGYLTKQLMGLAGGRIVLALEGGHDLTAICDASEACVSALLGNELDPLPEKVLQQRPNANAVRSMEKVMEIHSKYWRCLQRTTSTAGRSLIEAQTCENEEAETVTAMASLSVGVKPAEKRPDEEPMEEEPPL
Sequence of Histone deacetylase 2 (Q92769 whole entry, the tested form may be a part): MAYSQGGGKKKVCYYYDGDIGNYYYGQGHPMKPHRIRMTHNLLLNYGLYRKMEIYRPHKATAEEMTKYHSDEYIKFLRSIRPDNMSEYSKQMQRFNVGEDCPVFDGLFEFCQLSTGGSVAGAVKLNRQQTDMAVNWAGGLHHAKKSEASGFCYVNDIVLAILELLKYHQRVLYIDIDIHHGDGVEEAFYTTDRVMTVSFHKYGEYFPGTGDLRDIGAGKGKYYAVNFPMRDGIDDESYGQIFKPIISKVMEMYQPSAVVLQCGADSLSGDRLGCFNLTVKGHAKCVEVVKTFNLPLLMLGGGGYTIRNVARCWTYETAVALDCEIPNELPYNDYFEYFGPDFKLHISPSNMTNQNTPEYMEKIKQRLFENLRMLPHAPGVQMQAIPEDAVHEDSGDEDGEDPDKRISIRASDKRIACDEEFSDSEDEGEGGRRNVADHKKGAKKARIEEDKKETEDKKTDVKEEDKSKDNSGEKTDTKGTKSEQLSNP
Sequence of Histone deacetylase 9 (Q9UKV0 whole entry): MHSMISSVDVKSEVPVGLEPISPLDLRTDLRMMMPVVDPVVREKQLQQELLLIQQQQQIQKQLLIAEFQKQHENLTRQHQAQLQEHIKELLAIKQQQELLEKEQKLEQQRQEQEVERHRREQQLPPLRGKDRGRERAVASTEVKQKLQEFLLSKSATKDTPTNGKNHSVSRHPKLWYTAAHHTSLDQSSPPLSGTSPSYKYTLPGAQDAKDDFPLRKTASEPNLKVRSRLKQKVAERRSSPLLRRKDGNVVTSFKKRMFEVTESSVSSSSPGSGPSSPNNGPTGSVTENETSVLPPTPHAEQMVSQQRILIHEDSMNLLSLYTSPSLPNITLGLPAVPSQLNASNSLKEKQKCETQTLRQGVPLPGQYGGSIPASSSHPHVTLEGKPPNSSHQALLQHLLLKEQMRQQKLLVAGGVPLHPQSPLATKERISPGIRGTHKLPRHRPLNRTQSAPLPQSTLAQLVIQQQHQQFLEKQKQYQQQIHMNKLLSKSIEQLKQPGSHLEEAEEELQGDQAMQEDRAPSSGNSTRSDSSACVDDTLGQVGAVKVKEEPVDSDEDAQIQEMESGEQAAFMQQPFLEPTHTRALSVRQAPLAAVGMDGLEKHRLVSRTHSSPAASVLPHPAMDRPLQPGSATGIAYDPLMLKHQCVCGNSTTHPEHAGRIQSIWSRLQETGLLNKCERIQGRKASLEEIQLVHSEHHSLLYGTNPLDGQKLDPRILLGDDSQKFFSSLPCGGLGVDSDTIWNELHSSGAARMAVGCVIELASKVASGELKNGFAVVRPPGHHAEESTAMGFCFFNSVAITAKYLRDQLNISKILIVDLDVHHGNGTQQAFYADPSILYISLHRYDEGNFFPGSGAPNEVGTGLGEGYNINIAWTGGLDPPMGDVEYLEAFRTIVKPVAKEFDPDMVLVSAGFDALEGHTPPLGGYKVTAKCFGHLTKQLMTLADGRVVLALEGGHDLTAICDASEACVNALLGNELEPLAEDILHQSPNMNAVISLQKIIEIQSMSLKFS

As a reminder, the pIC50 is the negative decadic logarithm of the IC50, by convention in mol/L. As a reminder, the GI50 is the concentration that inhibits growth by half. In the case of `CC(C)c1cc(C(=O)N(C)c2ccc(NC(=O)CCCCCCCC(=O)NO)cc2)c(O)cc1O`, the negative logarithm of the IC50 (pIC50) at Histone deacetylase 3 was 5.84; on Histone deacetylase 4 it was less than 5.00; on Histone deacetylase, 6.44; against Histone deacetylase 9 it was less than 5.00; on Histone deacetylase 11 it was 5.72; at Histone deacetylase 2 it was 5.31. Moreover, the pIC50 in test [8] was less than 5.00; on Histone deacetylase 8 it was 5.47; on Histone deacetylase 5, 5.27; at Histone deacetylase 7, 5.19; in [11], 6.50. The GI50 in the test with A549 was 440 nM; in the test on NCI-H1975 [7], 400 nM; in the test with HCT-116 it was 1060 nM. For the same compound, the result in the test on NCI-H1975 [1], in the test with NCI-H1975 [5], with NCI-H1975 [9] and in the test with NCI-H1975 [10] was Active. In addition, the inhibition entry (with NCI-H1975 [2]; in test [6]) was “Dose-dependent effect” in each case. Besides, the inhibition entry in test [3], in [4], in test [12] and in [13] was “Active” each time.

On to `CC(C)c1cc(C(=O)N(C)c2ccc(NC(=O)CCCCCCC(=O)NO)cc2)c(O)cc1O`, for which the pIC50 on Histone deacetylase 3 was 5.69; on Histone deacetylase 4, less than 5.00; on Histone deacetylase it was 6.71; at Histone deacetylase 9, less than 5.00; on Histone deacetylase 11, 5.44; at Histone deacetylase 2, 5.92. Also, the pIC50 in [8] was 5.57; at Histone deacetylase 8 it was 6.37; at Histone deacetylase 5, 5.10; on Histone deacetylase 7, less than 5.00; in [11], 7.40. For the same compound, the GI50 worked out at 770 nM in the test on A549, 690 nM with NCI-H1975 [7] and 830 nM with HCT-116. The result in the test on NCI-H1975 [1], in the test with NCI-H1975 [5], in the test on NCI-H1975 [9] and in the test with NCI-H1975 [10] was Active. Also, the inhibition result (in the test with NCI-H1975 [2]; in test [6]) was “Dose-dependent effect” in each case. The inhibition result in test [3], in test [4], in [12] and in test [13] was “Active” throughout.
